Reference: article PMC9434060 (Heliyon, 2022)

Legend:
XCGL-1 [1] = assay: Inhibition of XCGL-1 hemagglutination; type: cell-based, Xenopus laevis; details: pig red blood cells; for inhibition of agglutination: 50 nM XCGL-1, millimolar concentrations; for inhibition of hemagglutination by carbohydrates: 25 nM XCGL-1
Outline: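 Citrated fresh pig red cells, washed in 20 mM HEPES pH 7.5, 150 mM NaCl, 10 mM CaCl2, used as a 2.5% suspension in a Terasaki plate. Two set-ups: carbohydrates at various concentrations with 25 nM lectin; EDTA or galactose at millimolar concentrations with 50 nM lectin. Plates photographed after 1 h.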

His6 XCGL-1 CRD = assay: Inhibition of His6 XCGL-1 CRD hemagglutination by carbohydrates; type: cell-based, Xenopus laevis; details: pig red blood cells, 25 nM XCGL-1
XCGL-1 [2] = assay: Competitive elution of XCGL-1 from lactose resin; set-up: species or system Xenopus laevis; details: carbohydrate 6.5 mM in binding buffer, western blot
Outline: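 Lactose-agarose resin (250 μL) settled in a spin column and washed three times with binding buffer (20 mM HEPES pH 7.5, 150 mM NaCl, 10 mM CaCl2). Protein (250 μL, 0.1 μM) bound for 5 min, then washed three times. Elution with each carbohydrate at 6.5 mM in binding buffer; eluates analysed by western blot.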

Refolded XCGL-1 CRD = assay: Inhibition of refolded XCGL-1 CRD hemagglutination by carbohydrates; type: cell-based, Xenopus laevis; details: pig red blood cells; for inhibition of hemagglutination at 25 mM: 25 nM XCGL-1, carbohydrate 25 mM; for concentration at which inhibition of hemagglutination was observed: 25 nM XCGL-1
His6 XCGL-1 = His6 XCGL-1 (Xenopus laevis, UniProt Q91719); assay: Inhibition of His6 XCGL-1 hemagglutination by carbohydrates; type: cell-based; details: pig red blood cells, 25 nM XCGL-1
Outline: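 Fresh pig blood collected into sodium citrate tubes. Red cells washed in 20 mM HEPES pH 7.5, 150 mM NaCl, 10 mM CaCl2 and used as a 2.5% suspension. Incubated with 25 nM lectin plus carbohydrate at various concentrations in a Terasaki plate. Agglutination photographed after 1 h. MIC is the minimum carbohydrate concentration inhibiting agglutination.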

Chain of His6 XCGL-1 (Q91719 18-313): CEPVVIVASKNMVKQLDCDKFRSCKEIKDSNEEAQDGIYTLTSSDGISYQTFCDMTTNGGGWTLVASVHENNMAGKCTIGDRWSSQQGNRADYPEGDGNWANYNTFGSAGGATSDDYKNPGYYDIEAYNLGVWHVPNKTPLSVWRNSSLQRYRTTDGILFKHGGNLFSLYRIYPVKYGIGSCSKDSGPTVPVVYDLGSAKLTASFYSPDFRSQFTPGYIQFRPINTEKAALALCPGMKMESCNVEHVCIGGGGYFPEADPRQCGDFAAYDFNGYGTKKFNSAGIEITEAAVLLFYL

Structure (SMILES)	inhibition of hemagglutination by carbohydrates (XCGL-1 [1])	minimum inhibitory concentration (MIC) of hemagglutination (His6 XCGL-1 CRD) [mM]	competitive elution of XCGL-1 bound to lactose resin (XCGL-1 [2])	minimum inhibitory concentration (MIC) of hemagglutination (His6 XCGL-1) [mM]	also measured
O=C(O)CN(CCN(CC(=O)O)CC(=O)O)CC(=O)O [EDTA]					inhibition of agglutination (XCGL-1 [1]): inhibited
CC(=O)N[C@H]1C(O)O[C@H](CO)[C@H](O)[C@@H]1O (stereo partly drawn) [N-acetylgalactosamine, N-acetyl-D-galactosamine]	could not inhibit hemagglutination				
CC(=O)N[C@@H]1[C@@H](O)[C@H](O)[C@@H](CO)O[C@H]1O [N-acetylglucosamine, N-acetyl-D-glucosamine]	could not inhibit hemagglutination				
C[C@H](O)[C@@H](O)[C@@H](O)[C@H](O)C=O [fucose, L-fucose]	could not inhibit hemagglutination				
O=C[C@H](O)[C@@H](O)[C@@H](O)[C@H](O)CO [galactose, D-galactose]		10	able to elute XCGL-1 competitively	15	inhibition of agglutination (XCGL-1 [1]): inhibited; inhibition of hemagglutination at 25 mM (Refolded XCGL-1 CRD): not efficient at inhibiting hemagglutination
OC[C@H]1OC(O)[C@H](O)[C@@H](O)[C@@H]1O (some centres unmarked) [glucose]	could not inhibit hemagglutination				
OC[C@H]1O[C@@H](O[C@H]2[C@H](O)[C@@H](O)[C@H](O)O[C@@H]2CO)[C@H](O)[C@@H](O)[C@H]1O [lactose, β-D-Gal-(1→4)-D-Glc]		10	able to elute XCGL-1 competitively	15	concentration at which inhibition of hemagglutination was observed (Refolded XCGL-1 CRD): > 20 mM
OC[C@H]1OC(O)[C@@H](O)[C@@H](O)[C@@H]1O (stereo partly drawn) [mannose, D-mannose]	could not inhibit hemagglutination				
OC[C@H]1O[C@H](OCC2O[C@@H](O)[C@H](O)[C@@H](O)[C@@H]2O)[C@H](O)[C@@H](O)[C@H]1O (stereo partly drawn) [melibiose, α-D-Gal-(1→6)-D-Glc]		10	able to elute XCGL-1 competitively	15	concentration at which inhibition of hemagglutination was observed (Refolded XCGL-1 CRD): > 20 mM
CC(=O)N[C@H]1C(O)O[C@H](CO)[C@H](O)[C@@H]1O[C@H]1O[C@H](CO)[C@H](O)[C@H](O)[C@H]1O (stereo partly drawn) [α-D-Gal-(1→3)-D-GalNAc]		2.5	able to elute XCGL-1 competitively	5	inhibition of hemagglutination at 25 mM (Refolded XCGL-1 CRD): no inhibition
